Calls of active or inactive are those of the source. No cut-off for these calls is given here.
How the values were obtained:
[1] = tested on: Mus musculus; assay: Inhibition of thioglycolate-induced macrophage influx into peritoneal cavity in mouse at 80 mg/kg, po BID starting 1 hr before thioglycolate challenge for 4 days; assay type: functional
In short: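 Female C3H/HEN mice (22-26 g) were dosed orally with compound suspended in 0.5% hydroxypropylmethylcellulose/0.1% Tween 80 (0.2 ml per mouse). Thioglycolate (1.5 ml) was injected i.p. on day 0. On day 4, the peritoneum was lavaged with 5 ml cold PBS containing 40 units/ml heparin, and cells were counted by hemocytometer in 0.1% crystal violet. Data are mean ± SEM; Dunnett's test.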

[2] = target: Proto-oncogene tyrosine-protein kinase LCK (Mus musculus, UniProt P06240); assay: Inhibition of mouse LCK
[3] = target: [Pyruvate dehydrogenase (acetyl-transferring)] kinase isozyme 4, mitochondrial (Homo sapiens, UniProt Q16654); assay: Inhibition of human His-tagged PDHK4 using biotin-YHGHSMSDPGVSYRRR-amide as substrate after 20 mins by scintillation proximity assay
In short: (§1)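 Catalytic domains of the human kinases were expressed, isolated and assayed with ATP and the appropriate substrate. Compound was tested as a 10- to 12-point dose-response up to a maximal 20 μM.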

[4] = Inhibition of human GST-tagged PKA using biotin-(6-amino caproic acid)-LRRASLGKKK-amide as substrate after 70 mins by scintillation proximity assay
In short: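 Catalytic domains of human kinases expressed, isolated and assayed with ATP and the appropriate peptide substrate. Compound tested as a 10- to 12-point dose-response with a top concentration of 20 μM.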

[5] = target: Protein kinase C alpha type (Homo sapiens, UniProt P17252); assay: Inhibition of human PKCa catalytic domain after by scintillation counting; in short: as §1
[6] = Growth inhibition of CSF1-stimulated mouse M-NFS-60 cells after 3 days by spectrophotometry; assay type: functional; settings: NFS-60, 72 h
In short: (§2)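 Cells cultured so that added serum or growth factor gave linear growth. Compound tested as a 10- to 12-point dose-response with a top concentration of 20 μM.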

[7] = tested on: Monocyte; assay: Growth inhibition of CSF-1-stimulated freshly isolated human monocytes after 3 days by spectrophotometry; assay type: functional, cell-based; settings: 120 h, in the assay text read “after 5 days” for “after 3 days”; in short: as §2
[8] = tested on: NCI-N87; assay: Growth inhibition of serum-stimulated human NCI-N87 cells after 3 days by spectrophotometry; assay type: functional, cell-based; settings: NCI-N87, 72 h; in short: as §2
[9] = tested on: Monocyte; assay: Inhibition of LPS-stimulated growth of freshly isolated human monocytes at 1 uM preincubated for 30 mins before inducer addition measured after 5 days by WST-1 method; assay type: functional; settings: read-out: GI
[10] = tested on: PBMC; assay: Effect on LPS-induced TNF production in human PBMC at 0.03906 to 20 uM preincubated for 30 mins before LPS stimulation measured after 20 hrs by ELISA; assay type: functional, cell-based
[11] = tested on: Monocyte; assay: Effect on LPS-induced IL-6 production in human monocytes at 0.03906 to 20 uM preincubated for 30 mins before LPS stimulation measured after 20 hrs by ELISA; assay type: functional, cell-based
[12] = tested on: Peritoneal macrophage cell; assay: Effect on LPS-induced TNF production in mouse intraperitoneal macrophages pretreated with CSF-1 at 0.03906 to 20 uM compound incubated for 30 mins before LPS stimulation measured after 20 hrs by ELISA; assay type: functional, cell-based
[13] = tested on: Osteoclast; assay: Inhibition of human osteoclast degradation of bone assessed as reduction in 23C6(+) cells with more than 3 nuclei per cm2 of bone at 3 uM after 3 days by immunocytochemistry (reference value: 854 +/- 122 cells/cm2 of bone); assay type: functional
[14] = tested on: Osteoclast; assay: Inhibition of human osteoclast degradation of bone assessed as bone slice resorbed at 3 uM after 3 days by immunocytochemistry (reference value: 26.6 +/- 4.7 %); assay type: functional; settings: 72 h
[15] = tested on: Osteoclast; assay: Inhibition of human osteoclast degradation of bone assessed as reduction in 23C6(+) cells with more than 3 nuclei per cm2 of bone at 10 uM after 3 days by immunocytochemistry (reference value: 854 +/- 122 cells/cm2 of bone); assay type: functional
[16] = organism: Rattus norvegicus; assay: Inhibition of PTH-induced Wistar rat calvarial bone degradation assessed as reduction in DPPD level in media at 0.1 uM after 48 hrs; assay type: functional
In short: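 Rat calvaria incubated with PTH plus compound for two consecutive 48-h periods. Medium from the second period assayed for deoxypyridinoline crosslinks (DPPD).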

[17] = Protein binding in cell-culture media with rat plasma at 3 uM; assay type: ADME, cell-free; settings: read-out: PB (converted)
In short: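 Compound at 3 μM was added to triplicate samples and incubated 1 h at 37°C. Samples were centrifuged through a 30,000-MW filter (1,500 × g, 15 min, 4°C). Percent bound was calculated from compound concentrations in the filtrate and retentate.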

[18] = Cmax in mouse at 80 mg/kg, po; assay type: ADME, organism-based; set-up: dose 80 mg/kg, route oral; settings: in vivo
In short: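 Female mice given single oral doses (20 or 80 mg/kg) in 0.5% HPMC/0.1% Tween 80. Three mice killed with CO2 per time point; plasma extracted with isopropyl alcohol/acetonitrile, then vortexed, sonicated and centrifuged. Quantified by LC/MS (APCI positive mode, multiple-reaction monitoring) against a standard curve prepared in plasma.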

[19] = tested on: Mus musculus; assay: Inhibition of LPS-stimulated TNF production in mouse at 40 mg/kg, po administered 0.5 hr before LPS challenge measured […] after LPS challenge; assay type: functional
[20] = tested on: Mus musculus; assay: Inhibition of LPS-stimulated TNF production in mouse at 40 mg/kg, po administered 4.5 hr before LPS challenge measured […] after LPS challenge; assay type: functional
[21] = tested on: Mus musculus; assay: Inhibition of LPS-stimulated IL-6 production in CSF-1 primed mouse at 40 mg/kg, po administered 0.5 hr before LPS challenge post CSF-1 priming measured […] after LPS challenge; assay type: functional
[22] = tested on: Mus musculus; assay: Inhibition of LPS-stimulated TNF production in mouse at 20 to 80 mg/kg, po administered 4.5 hr before LPS challenge and measured […] after LPS challenge; assay type: functional, organism-based
[23] = tested on: NFS-60; assay: Antitumor activity in mouse M-NFS-60 cells allografted in CD-1 nude mouse assessed as inhibition of tumor cell growth in peritoneal cavity at 80 mg/kg, po BID starting 1 hr before challenge for 4 days measured after 4 days; assay type: functional, organism-based; set-up: dose 80 mg/kg
In short: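 CD-1 nude female mice (22-26 g); 1 × 10^7 M-NFS-60 cells in PBS injected i.p. Oral dosing b.i.d. at 20 and 80 mg/kg as a suspension in 0.5% hydroxypropylmethylcellulose/0.1% Tween 80 (0.2 ml per mouse), starting 1 h before cell injection. Peritoneal cells recovered by cold PBS-heparin lavage on day 4 and counted by hemocytometer after crystal violet dilution. Mean ± SEM; Dunnett's test.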

[24] = tested on: Mus musculus; assay: Toxicity in mouse M-NFS-60 cells allografted CD-1 nude mouse assessed as effect on body weight at 20 to 80 mg/kg, po BID starting 1 hr before challenge for 4 days; assay type: organism-based; set-up: dose 20-80 mg/kg, route oral; settings: in vivo
In short: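 Female CD-1 nude mice (22-26 g) received 1 × 10^7 M-NFS-60 cells in PBS i.p. Oral dosing b.i.d. in 0.5% HPMC/0.1% Tween 80 began 1 h before cell injection. Body weight was taken at kill on day 4.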

[25] = tested on: Mus musculus; assay: Increase in LPS-stimulated IL-6 production in mouse at 40 mg/kg, po administered 4.5 hr before LPS challenge measured […] after LPS challenge

Sequence of [Pyruvate dehydrogenase (acetyl-transferring)] kinase isozyme 4, mitochondrial (Q16654 whole entry, the tested form may be a part): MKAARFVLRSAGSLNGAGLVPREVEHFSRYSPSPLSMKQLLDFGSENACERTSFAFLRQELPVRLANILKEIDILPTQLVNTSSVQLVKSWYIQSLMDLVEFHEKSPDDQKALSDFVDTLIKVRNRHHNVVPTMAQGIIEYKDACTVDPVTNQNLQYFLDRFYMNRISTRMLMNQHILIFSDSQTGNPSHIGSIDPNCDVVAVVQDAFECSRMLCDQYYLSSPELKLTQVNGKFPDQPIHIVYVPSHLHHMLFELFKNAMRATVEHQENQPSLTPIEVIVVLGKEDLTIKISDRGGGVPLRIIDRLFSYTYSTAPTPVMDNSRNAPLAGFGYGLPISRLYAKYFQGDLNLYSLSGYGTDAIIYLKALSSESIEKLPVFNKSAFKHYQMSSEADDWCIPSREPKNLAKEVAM
Sequence of Proto-oncogene tyrosine-protein kinase LCK (P06240 whole entry): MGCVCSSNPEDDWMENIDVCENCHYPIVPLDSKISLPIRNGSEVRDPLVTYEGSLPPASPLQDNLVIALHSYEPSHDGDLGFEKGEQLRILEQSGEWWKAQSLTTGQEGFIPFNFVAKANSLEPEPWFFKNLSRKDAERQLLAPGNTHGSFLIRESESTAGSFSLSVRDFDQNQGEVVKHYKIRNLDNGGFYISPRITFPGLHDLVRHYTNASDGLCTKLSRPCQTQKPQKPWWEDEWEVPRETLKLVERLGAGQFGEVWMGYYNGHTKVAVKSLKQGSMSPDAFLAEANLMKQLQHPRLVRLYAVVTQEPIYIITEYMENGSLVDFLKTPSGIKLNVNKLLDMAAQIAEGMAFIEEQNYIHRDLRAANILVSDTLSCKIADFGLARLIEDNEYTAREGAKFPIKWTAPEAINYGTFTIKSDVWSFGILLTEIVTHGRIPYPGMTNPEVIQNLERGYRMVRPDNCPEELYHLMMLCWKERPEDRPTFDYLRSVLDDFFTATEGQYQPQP

Q: What does the source list for `COc1ccc(COc2ccc(Cc3cnc(N)nc3N)cc2OC)cc1` [GW632580X]?
A: inhibition in vivo at 80 mg/kg [1]: 25%; IC50 [2]: > 10 µM; IC50 [3]: > 28 µM; IC50 [4]: > 10 µM; IC50 [5]: > 13 µM; IC50 [6]: 0.33 µM; IC50 [7]: 0.47 µM; IC50 [8]: > 30 µM; inhibition of growth at 1 µM [9]: 50%; Activity [10]: inactive; Activity [11]: inactive; Activity [12]: inactive; Activity [13]: 120 /cm2; bone resorption (%) at 3 µM [14]: 1.5%; Activity [15]: 34 /cm2; inhibition [16]: 80%; fraction unbound at 3 µM [17]: 0.05; Cmax [18]: 400 nM; inhibition in vivo at 40 mg/kg [19]: 68%; inhibition in vivo at 40 mg/kg [20]: 42%; inhibition in vivo at 40 mg/kg [21]: -6%; inhibition [22]: Active; growth inhibition (GI) [23]: Active; Activity [24]: Non-toxic; Activity [25]: Active

Reference: ChEMBL document CHEMBL1955811, “Inhibition of colony-stimulating-factor-1 signaling in vivo with the orally bioavailable cFMS kinase inhibitor GW2580” (Proc Natl Acad Sci U S A, 2005)
